Results published in ChEMBL document CHEMBL2021841, “The design and synthesis of potent, selective benzodiazepine sulfonamide bombesin receptor subtype 3 (BRS-3) agonists with an increased barrier of atropisomerization” (Bioorg Med Chem, 2012).

Legend:
[1] = molecular target: T1, Bombesin receptor subtype-3 (Mus musculus) (UniProt O54798); assay: Agonist activity at mouse BRS3 expressed in human HEK293AEQ cells measured for 10 mins by aequorin bioluminescence assay relative to dY-peptide; format: functional, cell-based
T1 sequence (whole entry): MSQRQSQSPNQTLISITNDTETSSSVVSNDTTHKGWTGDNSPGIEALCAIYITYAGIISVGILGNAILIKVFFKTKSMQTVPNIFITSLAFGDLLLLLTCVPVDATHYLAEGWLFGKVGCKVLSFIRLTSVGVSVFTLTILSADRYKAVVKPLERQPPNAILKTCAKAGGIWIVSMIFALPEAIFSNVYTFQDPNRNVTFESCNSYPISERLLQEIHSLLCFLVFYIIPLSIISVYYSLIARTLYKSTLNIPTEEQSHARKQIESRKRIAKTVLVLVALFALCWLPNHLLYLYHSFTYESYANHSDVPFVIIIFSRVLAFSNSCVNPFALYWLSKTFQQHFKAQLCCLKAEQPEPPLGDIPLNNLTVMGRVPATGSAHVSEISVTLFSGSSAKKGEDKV
Method in brief: (§1)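 Same aequorin read-out in HEK293AEQ cells expressing human or mouse BRS3. Compounds were titrated in ECB buffer with 0.5% DMSO final, and coelenterazine-loaded cells were injected. Luminescence was integrated over 10 min. The value is maximal activation expressed as a percentage of the maximal response to dY-peptide.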

[2] = system: Rattus norvegicus; assay: Dose normalized AUC in Sprague-Dawley rat at 1 mg/kg, po; format: ADME, organism-based; parameters: dose 1 mg/kg, route oral; settings: in vivo
Method in brief: (§2)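 Sprague Dawley rats were dosed 1 mg/kg po. Dose-normalized oral AUC and oral bioavailability were calculated.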

[3] = molecular target: T2, Bombesin receptor subtype-3 (Homo sapiens) (UniProt P32247); assay: Agonist activity at human BRS3 expressed in human HEK293AEQ cells measured for 10 mins by aequorin bioluminescence assay relative to dY-peptide; format: functional, cell-based; method in brief: as §1
T2 sequence (whole entry): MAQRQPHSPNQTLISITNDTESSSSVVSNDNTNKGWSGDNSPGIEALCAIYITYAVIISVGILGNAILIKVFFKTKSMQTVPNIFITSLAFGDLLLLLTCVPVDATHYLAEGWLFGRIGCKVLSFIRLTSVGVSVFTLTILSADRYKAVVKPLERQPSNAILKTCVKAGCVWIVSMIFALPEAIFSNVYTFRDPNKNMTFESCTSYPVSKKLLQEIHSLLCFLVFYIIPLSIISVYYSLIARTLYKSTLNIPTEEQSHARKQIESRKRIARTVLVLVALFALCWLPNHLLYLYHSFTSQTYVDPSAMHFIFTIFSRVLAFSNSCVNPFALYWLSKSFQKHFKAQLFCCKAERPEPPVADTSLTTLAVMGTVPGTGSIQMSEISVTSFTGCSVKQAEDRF

[4] = Oral bioavailability in Sprague-Dawley rat at 1 mg/kg; format: ADME, organism-based; settings: in vivo; method in brief: as §2
[5] = Half life of the compound in ethanol at 60 degC by CD spectroscopy; format: physicochemical
[6] = molecular target: T3, Bombesin receptor subtype-3 (Homo sapiens, UniProt P32247); assay: Agonist activity at human BRS3 expressed in human HEK293AEQ cells measured for 10 mins by aequorin bioluminescence assay; format: functional, cell-based
T3 sequence (P32247 whole entry): T2 sequence (whole entry)

[7] = molecular target: T3, Bombesin receptor subtype-3; assay: Displacement of 125I-dY-peptide from human BRS3 expressed in NFAT-CHO cells after 2 hrs by liquid scintillation counting; format: cell-based
[8] = molecular target: T4, Bombesin receptor subtype-3 (Mus musculus, UniProt O54798); assay: Agonist activity at mouse BRS3 expressed in human HEK293AEQ cells measured for 10 mins by aequorin bioluminescence assay; format: functional, cell-based
T4 sequence (O54798 whole entry): T1 sequence (whole entry)

[9] = Plasma clearance in Sprague-Dawley rat at 0.5 mg/kg, iv; format: ADME, organism-based; parameters: dose 0.5 mg/kg, route intravenous
Method in brief: (§3)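 Sprague Dawley rats received 0.5 mg/kg iv. Plasma clearance and half-life were calculated from the plasma profile.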

[10] = Half life in Sprague-Dawley rat at 0.5 mg/kg, iv; format: ADME, organism-based; parameters: dose 0.5 mg/kg, route intravenous; settings: in vivo; method in brief: as §3

Compound | Activity [1] [%] | AUC/dose [2] [µM·kg·h/mg] | Activity [3] [%] | bioavailability [4] [%] | half-life [5] [h] | EC50 [6] [nM] | IC50 [7] [nM] | EC50 [8] [nM] | clearance [9] [mL/min/kg] | half-life [10] [h]
CC(C)(O)c1nc(C(C)(C)c2cccc3c2N(S(=O)(=O)c2ccc(OC(F)(F)F)cc2)Cc2ccc(C(F)(F)F)nc2N3)no1 | 105 | 2.6 | 97 | 100 | > 250 | 64 | 1.4 | 67 | 12 | 3.1
CC(C)(O)c1nc(-c2cccc3c2N(S(=O)(=O)c2ccc(OC(F)(F)F)cc2)Cc2ccc(C(F)(F)F)nc2N3)no1 |  | 1.6 | 106 | 93 | 2.2 | 73 | 3.6 | 130 | 16 | 11
CC(C)(O)c1nc(C2(c3cccc4c3N(S(=O)(=O)c3ccc(OC(F)(F)F)cc3)Cc3ccc(C(F)(F)F)nc3N4)CCC2)no1 | 99 | 0.6 | 97 | 49 | > 250 | 82 | 0.6 | 76 | 21 | 2.9
NC(=O)C1(c2cccc3c2N(S(=O)(=O)c2ccc(OC(F)(F)F)cc2)Cc2ccc(C(F)(F)F)nc2N3)CCC1 | 100 | 0.3 | 95 | 32 | > 250 | 21 | 0.5 | 22 | 31 | 0.8
CNC(=O)C1(c2cccc3c2N(S(=O)(=O)c2ccc(OC(F)(F)F)cc2)Cc2ccc(C(F)(F)F)nc2N3)CCC1 | 112 | 0.69 | 106 | 60 |  | 15 | 2.1 | 22 | 25 | 1.7
CC(C)(C(N)=O)c1cccc2c1N(S(=O)(=O)c1ccc(OC(F)(F)F)cc1)Cc1ccc(C(F)(F)F)nc1N2 | 98 | 0.3 | 90 | 31 |  | 26 | 0.5 | 27 | 33 | 1.6
